Test results published in ChEMBL document CHEMBL1122351, “Synthesis of (E)-1-(5-chlorothien-2-yl)-2-(1H-imidazol-1-yl)ethanone 2,6-dichlorophenylhydrazone hydrochloride, a novel, orally active antifungal agent” (1983).
Values after ≈ are worked out from the molar mass of the structure shown.

What was measured:
Candida albicans [1] = assay: In vitro antifungal activity against Candida albicans A; assay type: functional
How it was run: (§1)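 Agar dilution in Sabouraud dextrose agar in microtitre wells. Drug stock in Me2SO, serial twofold dilutions to final 0.8–100 µg/mL, final Me2SO 1%. Candida inoculum 10^4 cells/mL, read after 24 h at 37 °C. Dermatophytes used mycelial inocula, read after 5 days at […]. MIC is the highest dilution with no visible growth. Run in duplicate.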

Candida albicans [2] = assay: In vitro antifungal activity against Candida albicans 3153; assay type: functional; how it was run: as §1
Trichophyton benhamiae = assay: In vitro antifungal activity against Trichophyton mentagrophytes; assay type: functional, Arthroderma benhamiae; how it was run: as §1
Mus musculus [3] = assay: Effect of oral administration (5 mg/kg) on recovery of Candida albicans from kidneys of mice with expt. candidal infection; assay type: functional
How it was run: (§2)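 Mice, 10 per group, infected intravenously with a sublethal dose (50 × 10^4 cells) of C. albicans. Oral gavage at 0 and 24 h after infection. Killed 2 days post-infection; kidneys excised, weighed, homogenized, diluted and plated on glucose-peptone agar, 24 h at 37 °C. Colony counts compared with infected untreated controls, given as % reduction.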

Candida albicans [4] = assay: In vitro antifungal activity against Candida albicans B; assay type: functional; how it was run: as §1
Mus musculus [5] = assay: Effect of oral administration (2.5 mg/kg) on recovery of Candida albicans from kidneys of mice with expt. candidal infection; assay type: functional; how it was run: as §2
Rattus norvegicus [6] = assay: Percent reduction in recovery of Candida albicans (experimental vaginitis) n rats by topical administration at 1% w/v; assay type: functional, Vagina
Trichophyton rubrum = assay: In vitro antifungal activity against Trichophyton rubrum; assay type: functional; how it was run: as §1
Epidermophyton floccosum = assay: In vitro antifungal activity against Epidermophyton floccosum; assay type: functional; how it was run: as §1
Mus musculus [7] = assay: Effect of oral administration (20 mg/kg) on recovery of Candida albicans from kidneys of mice with expt. candidal infection; assay type: functional; how it was run: as §2
Rattus norvegicus [8] = assay: Percent reduction in recovery of Candida albicans (experimental vaginitis) n rats at 20 mg/kg (po); assay type: functional, Vagina
How it was run: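 Female Wistar rats, 6 per group, hysterectomized and ovariectomized. Pseudoestrus induced with subcutaneous estradiol diacetate (125 µg) after 3 weeks, then every 3 days. Infected intravaginally with 10^7 C. albicans cells on 2 successive days; treatment began 2 days later. Infection confirmed by >600 colonies per 50 µL vaginal washings. Oral dosing by gavage. Result given as % reduction in recovery versus control.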

Rattus norvegicus [9] = assay: Percent reduction in recovery of Candida albicans (experimental vaginitis) in rats at 10 mg/kg (po); assay type: functional, Vagina
How it was run: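 Female Wistar rats, 6 per group, hysterectomized and ovariectomized. Pseudoestrus induced and kept by s.c. estradiol diacetate (125 µg) every 3 days. Infected intravaginally with 10^7 C. albicans cells on 2 successive days, with 2 days to establish. Maximal infection meant >600 colonies per 50 µL vaginal washing. Dosed by oral gavage; % reduction in recovery versus control.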

Mus musculus [10] = assay: Effect of oral administration (10 mg/kg) on recovery of Candida albicans from kidneys of mice with expt. candidal infection; assay type: functional
How it was run: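 Mice (10 per group) infected intravenously with a sublethal dose (50 × 10^4 cells) of C. albicans. Oral gavage at 0 and 24 h after infection. Kidneys excised 2 days post-infection, weighed and homogenized. Diluted homogenates plated on glucose-peptone agar for 24 h at 37 °C. Colony counts compared with infected, untreated controls and expressed as % reduction.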

Cavia porcellus [11] = assay: Effect of oral administration (30 mg/kg) on course of expt. Ringworm infections in guinea pig by Trichophyton mentagrophytes; assay type: functional
How it was run: (§3)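 Female guinea pigs, eight per group, shaved backs infected with a saline suspension of T. mentagrophytes spores. Drug given orally or applied topically; topical positive control was a 1% w/v solution in polyethylene glycol 200. Disease course followed by culture of skin and hair samples from on and around the infection sites. Result given as % reduction in recovery versus control.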

Cavia porcellus [12] = assay: Effect of topical administration (2% w/v) on course of expt. Ringworm infections in guinea pig by Trichophyton mentagrophytes; assay type: functional; how it was run: as §3
Candida albicans [13] = assay: In vitro antifungal activity against Candida albicans GB; assay type: functional; how it was run: as §1
Microsporum canis = assay: In vitro antifungal activity against Microsporum canis; assay type: functional; how it was run: as §1
Cavia porcellus [14] = assay: Effect of oral administration (60 mg/kg) on course of expt. Ringworm infections in guinea pig by Trichophyton mentagrophytes; assay type: functional; how it was run: as §3
Cavia porcellus [15] = assay: Effect of topical administration (1% w/v) on course of expt. Ringworm infections in guinea pig by Trichophyton mentagrophytes; assay type: functional; how it was run: as §3
Rattus norvegicus [16] = assay: Percent reduction in recovery of Candida albicans (experimental vaginitis) in rats by topical administration at 1% w/v; assay type: functional, Vagina

SMILES	MIC (Candida albicans [1]) [µg/mL]	MIC (Candida albicans [2]) [µg/mL]	MIC (Trichophyton benhamiae) [µg/mL]	MIC (Candida albicans [4]) [µg/mL]	MIC (Trichophyton rubrum) [µg/mL]	MIC (Epidermophyton floccosum) [µg/mL]	Reduction (Rattus norvegicus [9]) [%]	Reduction (Mus musculus [10]) [%]	MIC (Candida albicans [13]) [µg/mL]	MIC (Microsporum canis) [µg/mL]	other results
Cl.Clc1ccc(/C(Cn2ccnc2)=N/Nc2c(Cl)cccc2Cl)s1 [ZINOCONAZOLE HYDROCHLORIDE]	6.2	12.5	12.5	6.2	25	25	47	65	12.5	25	Reduction (Mus musculus [3]): 43%; Reduction (Mus musculus [5]): 9%; Reduction (Rattus norvegicus [6]): 54%; Reduction (Mus musculus [7]): 44%; Reduction (Rattus norvegicus [8]): 63%; Reduction (Cavia porcellus [11]): 70%; Reduction (Cavia porcellus [12]): 77%
Clc1ccc(COC(Cn2ccnc2)c2ccc(Cl)cc2Cl)c(Cl)c1 (stereo not drawn) [MICONAZOLE]	6.2 (≈ 14.9 µM)	12.5 (≈ 30 µM)	1.6 (≈ 3.84 µM)	6.2 (≈ 14.9 µM)	1.6 (≈ 3.84 µM)	12.5 (≈ 30 µM)			6.2 (≈ 14.9 µM)	6.2 (≈ 14.9 µM)	
Cl.Clc1ccc(/C(Cn2ccnc2)=N\Nc2c(Cl)cccc2Cl)s1	6.2	12.5	12.5	6.2	12.5	25			12.5	25	
CC(=O)N1CCN(c2ccc(OCC3COC(Cn4ccnc4)(c4ccc(Cl)cc4Cl)O3)cc2)CC1 (stereo not drawn) [KETOCONAZOLE]							68	57			
COC1=CC(=O)C[C@@H](C)[C@]12Oc1c(Cl)c(OC)cc(OC)c1C2=O [GRISEOFULVIN]											Reduction (Cavia porcellus [14]): 90%
Clc1ccccc1C(c1ccccc1)(c1ccccc1)n1ccnc1 [CLOTRIMAZOLE]											Reduction (Cavia porcellus [15]): 88%; Reduction (Rattus norvegicus [16]): 75%
